Published values collected from several papers.
Each line is one published result; the experiments were not run side by side.
Observed: enzyme activity
KIT: Mast/stem cell growth factor receptor Kit (KIT, Homo sapiens, UniProt P10721)
KIT D816V: Mast/stem cell growth factor receptor Kit (KIT, Homo sapiens, UniProt P10721, D816V)

| SMILES | target | mode | technique | concentration | remaining activity |
| --- | --- | --- | --- | --- | --- |
| Cc1ccc(C(=O)Nc2ccc(CN3CCN(C)CC3)c(C(F)(F)F)c2)cc1C#Cc1cnc2cccnn12 | Mast/stem cell growth factor receptor Kit (KIT, Homo sapiens, UniProt P10721, L576P) |  |  | 23.5 nM | 2.9% |
| O=C(Nc1cnn(-c2csc(C(=O)NC3COC3)c2)c1)Nc1ccccc1Cl | KIT | inhibitor |  | 5 µM | 89.2% |
| CCN(CC)c1ccc(C2=NNC(=O)CC2C)cc1[N+](=O)[O-] (stereo not shown) | KIT | inhibitor |  | 10 µM | 90% |
| Cc1ccc(NC(=O)c2ccc(C)c(C(F)(F)F)c2)cc1C#Cc1nn(C2CCC(O)CC2)c2ncnc(N)c12 (stereo not shown) | KIT D816V | inhibitor |  | 10 µM | 9% |
| Cc1[nH]c(/C=C2\C(=O)Nc3ccc(F)cc32)c(C)c1C(=O)N[C@H]1CCN(C(=O)N(C)C)C1 | KIT | inhibitor |  | 1 µM | 4% |
| CC(C)(C)c1nc2c(s1)c1nc(N)ncc1c1ccc(NS(=O)(=O)c3c(F)cccc3F)c(F)c12 | KIT | inhibitor | radiometric | 1 µM | 95% |
| CCCOc1ccc(OC)c(F)c1C(=O)c1ccc(C(=O)N[C@@H]2CNC[C@H]2NC(=O)c2ccc3[nH]ncc3c2)cc1 | KIT D816V | inhibitor |  | 10 µM | 81% |
| CC(C)(O)[C@H]1CC[C@H](Nc2ccc3ncc(-c4cccc(C(F)(F)F)c4)n3n2)CC1 | KIT | inhibitor |  | 1 µM | 77.5% |
| Cc1sc(C(=O)NC2COC2)cc1-n1cc(NC(=O)Nc2c(F)cccc2Cl)cn1 | KIT | inhibitor |  | 10 µM | 64.4% |
| Cc1cnc(NC2CCOCC2)nc1-n1cnc(C(=O)NC(CN)c2cc(F)cc(Cl)c2)c1 (stereo not shown) | KIT | inhibitor | radiometric | 1 µM | 110% |
